Results published in ChEMBL document CHEMBL1134340, “GnRH antagonists: a new generation of long acting analogues incorporating p-ureido-phenylalanines at positions 5 and 6” (J Med Chem, 2001).
Converted amounts (≈) assume the structure as drawn. *1 amine or outer side, *2 acyl side, *3 side chain or, on linkers, in order; H or OH if unused. Where a SMILES comes first, the peptide text is derived from it. [ ]: non-standard residue; d: D form. Phe(4-NH(5-NH2triazol-3-yl)) = Nc1nc(Nc2ccc(C[C@H](N)C(=O)O)cc2)n[nH]1; X1 = Nc1nc(Nc2ccc(C[C@@H](N[*:1])C(=O)[*:2])cc2)n[nH]1; dPhe(4-NHCONH2) = NC(=O)Nc1ccc(C[C@@H](N)C(=O)O)cc1; Phe(4-NHCONH2) = NC(=O)Nc1ccc(C[C@H](N)C(=O)O)cc1; d(hArg(Et2)) = CCN=C(NCC)NCCCC[C@@H](N)C(=O)O; hArg(Et2) = CCN=C(NCC)NCCCC[C@H](N)C(=O)O; dPhe(4-Cl) = N[C@H](Cc1ccc(Cl)cc1)C(=O)O; d2Nal = N[C@H](Cc1ccc2ccccc2c1)C(=O)O; Lys(iPr) = CC(C)NCCCC[C@H](N)C(=O)O; d3Pal = N[C@H](Cc1cccnc1)C(=O)O

Assays:
Rattus norvegicus [1] = organism: Rattus norvegicus; test: Compound was tested for histamine release at a concentration of 30 ug/mL; assay type: functional
In short: (§1)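 Sprague-Dawley rat peritoneal mast cells, Percoll-purified, in heparinized balanced salt solution with albumin, pH 7.2. Cells exposed to compound or vehicle for 2 min at 37 °C. Supernatant histamine measured spectrofluorometrically after o-phthalaldehyde derivatization; pellets lysed for retained histamine. Reported as % of total histamine released, corrected for spontaneous release in vehicle.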

Rattus norvegicus [2] = organism: Rattus norvegicus; test: Compound was tested for inhibition of Leutenizing hormone release at 48 hours (intermediate duration) in castrated male rat assay; assay type: functional
In short: (§2)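 Male Sprague-Dawley rats (180-200 g), castrated under ether 10 days earlier, 5 per group. 50 µg/rat given sc in 100 µL 40 mM phosphate buffer with 0.1% BSA and 0.6% DMSO; acyline run as internal standard. Tail blood taken predose and at 24, 48, 72, 96 (sometimes 120) h; plasma LH by RIA. Duration classed by >80% LH inhibition at each time.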

Rattus norvegicus [3] = organism: Rattus norvegicus; test: Compound was tested for histamine release at a concentration of 10 ug/mL; assay type: functional; in short: as §1
Rattus norvegicus [4] = organism: Rattus norvegicus; test: Effective dose for histamine release was determined; assay type: functional
In short: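 ED50 for histamine release calculated from % release values across concentrations in rat peritoneal mast cell assay (2 min, 37 °C, o-phthalaldehyde fluorometric read-out, corrected for vehicle release).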

Rattus norvegicus [5] = organism: Rattus norvegicus; test: Compound was tested for histamine release at a concentration of 100 ug/mL; assay type: functional; in short: as §1
Rattus norvegicus [6] = organism: Rattus norvegicus; test: Compound was tested for inhibition of Leutenizing hormone release at 24 hours (very short duration) in castrated male rat assay; NI means no inhibition at 24 hr; assay type: functional, organism-based; in short: as §2
Rattus norvegicus [7] = organism: Rattus norvegicus; test: Compound was tested for inhibition of Leutenizing hormone release at 24 hours (short duration) in castrated male rat assay; assay type: functional; parameters: concentration or dose not given beside the values; in short: as §2
[8] = molecular target: T1, Gonadotropin-releasing hormone receptor (Homo sapiens, UniProt P30968); test: Competitive antagonism of GnRH-induced response in the reporter gene assay; assay type: functional; conditions: for Kb: read-out: pA2 (converted)
T1 sequence (P30968 whole entry): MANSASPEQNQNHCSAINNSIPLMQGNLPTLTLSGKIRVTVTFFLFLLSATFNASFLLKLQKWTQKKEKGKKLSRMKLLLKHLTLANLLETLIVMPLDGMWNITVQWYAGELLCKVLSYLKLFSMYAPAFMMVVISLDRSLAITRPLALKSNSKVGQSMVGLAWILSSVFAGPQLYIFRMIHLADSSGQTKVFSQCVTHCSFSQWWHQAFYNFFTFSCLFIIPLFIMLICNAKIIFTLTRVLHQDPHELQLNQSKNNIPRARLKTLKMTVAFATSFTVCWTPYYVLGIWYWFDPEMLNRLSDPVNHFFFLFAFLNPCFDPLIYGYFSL
In short: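 Same HEK293 human GnRH receptor luciferase reporter cells. Seven-point GnRH curve (10 µM to 10 pM final) run in duplicate without or with four to five increasing compound concentrations (10 min preincubation, 37 °C), then 5 h and luminescence. GnRH EC50 at each level by four-parameter logistic fit, giving pA2; mean of two determinations in duplicate.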

[9] = molecular target: T1, Gonadotropin-releasing hormone receptor; test: Antagonism of human GnHR receptor, determined in a reporter gene assay in HEK293 cells; assay type: functional, cell-based
In short: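 HEK293 cells stably expressing cloned human GnRH receptor plus luciferase reporter under LH alpha subunit promoter, plated 24 h before assay. Compound in 1% DMSO added 10 min at 37 °C, then GnRH at 3 nM final; 5 h incubation, luciferase luminescence read. Six concentrations in duplicate; blank-subtracted cps as % of GnRH control; mean of two determinations.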

Rattus norvegicus [10] = organism: Rattus norvegicus; test: Compound was tested for histamine release at a concentration of 150 ug/mL; assay type: functional; in short: as §1
Rattus norvegicus [11] = organism: Rattus norvegicus; test: Compound was tested for inhibition of Leutenizing hormone release at 72 hours (long duration) in castrated male rat assay; assay type: functional; parameters: concentration or dose not given beside the values; in short: as §2
Rattus norvegicus [12] = organism: Rattus norvegicus; test: Compound was tested for histamine release at a concentration of 300 ug/mL; assay type: functional; in short: as §1
Rattus norvegicus [13] = organism: Rattus norvegicus; test: Compound was tested for inhibition of Leutenizing hormone release at 96 hours (very long duration) in castrated male rat assay; assay type: functional; parameters: concentration or dose not given beside the values; in short: as §2

| Compound | Kb [8] | IC50 [9] | HR (Rattus norvegicus [1]) | HR (Rattus norvegicus [3]) | ED50 (Rattus norvegicus [4]) | HR (Rattus norvegicus [5]) | NI (Rattus norvegicus [6]) | other results |
| --- | --- | --- | --- | --- | --- | --- | --- | --- |
| CC(=O)O.CC(=O)O.CC/N=C(\NCC)NCCCC[C@H](NC(=O)[C@H](CC(C)C)NC(=O)[C@@H](CCCCN/C(=N/CC)NCC)NC(=O)[C@H](Cc1ccc(O)cc1)NC(=O)[C@H](CO)NC(=O)[C@@H](Cc1cccnc1)NC(=O)[C@@H](Cc1ccc(Cl)cc1)NC(=O)[C@@H](Cc1ccc2ccccc2c1)NC(C)=O)C(=O)N1CCC[C@H]1C(=O)N[C@H](C)C(N)=O [GANIRELIX ACETATE] (Ac-[d2Nal][dPhe(4-Cl)][d3Pal]SY[d(hArg(Et2))]L[hArg(Et2)]P[dA]-NH2) | – | – | 57% | 30% | 11 mg/L | 62% | – | Inhibition (Rattus norvegicus [2]): >80% |
| CC(=O)Nc1ccc(C[C@@H](NC(=O)[C@@H](NC(=O)[C@H](CO)NC(=O)[C@@H](Cc2cccnc2)NC(=O)[C@@H](Cc2ccc(Cl)cc2)NC(=O)[C@@H](Cc2ccc3ccccc3c2)NC(C)=O)N(C)C(N)=O)C(=O)N[C@@H](CC(C)C)C(=O)N[C@@H](CCCCNC(C)C)C(=O)N2CCC[C@H]2C(=O)N[C@H](C)C(N)=O)cc1 | – | – | – | – | – | – | no inhibition at 24 hr | – |
| CC(=O)Nc1ccc(C[C@@H](NC(=O)[C@H](Cc2ccc(NC(=O)[C@@H]3CC(=O)NC(=O)N3)cc2)N(C)C(=O)[C@H](CO)NC(=O)[C@@H](Cc2cccnc2)NC(=O)[C@@H](Cc2ccc(Cl)cc2)NC(=O)[C@@H](Cc2ccc3ccccc3c2)NC(C)=O)C(=O)N[C@@H](CC(C)C)C(=O)N[C@@H](CCCCNC(C)C)C(=O)N2CCC[C@H]2C(=O)N[C@H](C)C(N)=O)cc1 | 0.794 nM | 8.1 nM | 50% | – | – | 124% | – | Inhibition (Rattus norvegicus [7]): >80% |
| CC(=O)Nc1ccc(C[C@@H](NC(=O)[C@H](CNC(=O)[C@@H]2CC(=O)NC(=O)N2)NC(=O)[C@H](CO)NC(=O)[C@@H](Cc2cccnc2)NC(=O)[C@@H](Cc2ccc(Cl)cc2)NC(=O)[C@@H](Cc2ccc3ccccc3c2)NC(C)=O)C(=O)N[C@@H](CC(C)C)C(=O)N[C@@H](CCCCNC(C)C)C(=O)N2CCC[C@H]2C(=O)N[C@H](C)C(N)=O)cc1 | – | – | – | – | – | – | no inhibition at 24 hr | HR (Rattus norvegicus [10]): 96% |
| CC(=O)N[C@H](Cc1ccc2ccccc2c1)C(=O)N[C@H](Cc1ccc(Cl)cc1)C(=O)N[C@H](Cc1cccnc1)C(=O)N[C@@H](CO)C(=O)N[C@@H](Cc1ccc(NC(=O)[C@H]2CC(=O)NC(=O)N2)cc1)C(=O)N[C@H](Cc1ccc(NC(N)=O)cc1)C(=O)N[C@@H](CC(C)C)C(=O)N[C@@H](CCCCNC(C)C)C(=O)N1CCC[C@H]1C(=O)N[C@H](C)C(N)=O | – | – | – | – | 170 mg/L (≈ 104 µM) | 54% | – | pA2 [8]: 8.8; HR (Rattus norvegicus [12]): 68%; Inhibition (Rattus norvegicus [13]): >80%; IC50 ([9]; hek293): 3 nM |
| CC(=O)N[C@H](Cc1ccc2ccccc2c1)C(=O)N[C@H](Cc1ccc(Cl)cc1)C(=O)N[C@H](Cc1cccnc1)C(=O)N[C@@H](CO)C(=O)N[C@@H](CCCCNC(=O)[C@H]1CC(=O)NC(=O)N1)C(=O)N[C@H](CCCCNC(=O)[C@@H]1CC(=O)NC(=O)N1)C(=O)N[C@@H](CC(C)C)C(=O)N[C@@H](CCCCNC(C)C)C(=O)N1CCC[C@H]1C(=O)N[C@H](C)C(N)=O | – | – | – | – | – | – | no inhibition at 24 hr | – |

Second part, led by results:

| Kb [8] | IC50 [9] | Compound | HR (Rattus norvegicus [1]) | HR (Rattus norvegicus [3]) | ED50 (Rattus norvegicus [4]) | HR (Rattus norvegicus [5]) | NI (Rattus norvegicus [6]) | other results |
| --- | --- | --- | --- | --- | --- | --- | --- | --- |
| 1.58 nM | 6.9 nM | CC(=O)N[C@H](Cc1ccc2ccccc2c1)C(=O)N[C@H](Cc1ccc(Cl)cc1)C(=O)N[C@H](Cc1cccnc1)C(=O)N[C@@H](CO)C(=O)N[C@@H](Cc1ccc(Nc2n[nH]c(N)n2)cc1)C(=O)N[C@H](Cc1ccc(Nc2n[nH]c(N)n2)cc1)C(=O)N[C@@H](CC(C)C)C(=O)N[C@@H](CCCCNC(C)C)C(=O)N1CCC[C@H]1C(=O)N[C@H](C)C(N)=O.CC(=O)O [PRAZARELIX ACETATE] (Ac-[d2Nal][dPhe(4-Cl)][d3Pal]S[Phe(4-NH(5-NH2triazol-3-yl))][X1]L[Lys(iPr)]P[dA]-NH2) | 70% | 17% | 19 mg/L | 93% | – | Inhibition (Rattus norvegicus [11]): >80% |
| 1.58 nM | 2.8 nM | CC(=O)N[C@H](Cc1ccc2ccccc2c1)C(=O)N[C@H](Cc1ccc(Cl)cc1)C(=O)N[C@H](Cc1cccnc1)C(=O)N[C@@H](CO)C(=O)N[C@@H](Cc1ccc(NC(N)=O)cc1)C(=O)N[C@H](Cc1ccc(NC(N)=O)cc1)C(=O)N[C@@H](CC(C)C)C(=O)N[C@@H](CCCCNC(C)C)C(=O)N1CCC[C@H]1C(=O)N[C@H](C)C(N)=O (Ac-[d2Nal][dPhe(4-Cl)][d3Pal]S[Phe(4-NHCONH2)][dPhe(4-NHCONH2)]L[Lys(iPr)]P[dA]-NH2) | 75% | <10% | – | 153% | – | Inhibition (Rattus norvegicus [11]): >80% |
